In assay [1] the test system is SF-268. Nature of the assay: Cytotoxicity against human SF268 cells after 72 hrs by MTS assay. It counts as functional, cell-based. In short, it runs like this:
(§1)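 Continuous 72 h exposure with MTS read-out. IC50 is the concentration reducing cellular proliferation by 50% relative to untreated controls.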
A general note: Formazan colour is commonly taken as a measure of viable cells.

Assay [2] deals with NCI-H460. Nature of the assay: Cytotoxicity against human H460 cells after 72 hrs by MTS assay. It counts as functional, cell-based. A digest of the protocol:
as §1

In assay [3] the test system is MCF7. The assay can be described thus: Cytotoxicity against human MCF7 cells after 72 hrs by MTS assay. In kind it is functional, cell-based. The note with it: MCF7, 72 h. A digest of the protocol:
as §1

Assay [4] concerns MDA-MB-435. Nature of the assay: Cytotoxicity against human MDA-MB-435 cells after 72 hrs by MTS assay. The conditions noted are these: MDA-MB-435, 72 h. In kind it is functional, cell-based. A digest of the protocol: (§2)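 Cells were grown in RPMI 1640 with 10% FBS, penicillin and streptomycin. They were plated at 2500 (HT-29) or 5000 (MDA-MB-435) cells/well and preincubated 16 h at 37 °C in 5% CO2. Test substance was added at final 25, 5, 1, 0.2 and 0.04 µg/mL for 72 h. Read-out was MTS. IC50 is the concentration giving 50% reduction in proliferation versus untreated controls.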

In assay [5] the test system is Escherichia coli. The assay can be described thus: Antimicrobial activity against Escherichia coli by agar plate diffusion assay. In kind it is functional. In short, it runs like this: (§3)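 Agar plate diffusion. Overnight cultures of each organism were seeded into molten LB or Middlebrook 7H9 medium with 1% glycerol and 1.5% agar, held at 50 °C, and poured as plates. Samples in 10 µL MeOH were spotted onto the surface and tested up to 500 µg/mL. Positive controls were penicillin G, novobiocin and streptomycin. Plates were incubated overnight at 37 °C.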

In assay [6] the test system is Mycolicibacterium smegmatis. The assay can be described thus: Antimicrobial activity against Mycobacterium smegmatis by agar plate diffusion assay. In kind it is functional. In short, it runs like this:
as §3

Assay [7] deals with Staphylococcus aureus. Nature of the assay: Antimicrobial activity against Staphylococcus aureus by agar plate diffusion assay. It counts as functional. A digest of the protocol: as §3
Assay [8] deals with Bacillus subtilis. Nature of the assay: Antimicrobial activity against Bacillus subtilis by agar plate diffusion assay. It counts as functional. In short, it runs like this:
as §3

Assay [9] concerns HT-29. Nature of the assay: Cytotoxicity against human HT-29 cells after 72 hrs by MTS assay. In kind it is functional, cell-based. The note with it: HT-29, 72 h. In short, it runs like this: as §2
In assay [10] the target is Transcription factor p65 (Homo sapiens, UniProt Q04206). Nature of the assay: Inhibition of NFkappa p65 isolated from nuclear extract of human HeLa cells by ELISA. It counts as cell-free. Background: ELISA stands for enzyme-linked immunosorbent assay.
The test system of assay [11] is HT-29. Nature of the assay: Inhibition of mitochondrial membrane potential in human HT-29 cells using JC1 dye staining by fluorescence plate reader assay. In kind it is functional, cell-based. A digest of the protocol: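 HT-29 cells exposed to a range of test concentrations, then loaded with JC-1 dye and washed to remove unbound stain. Fluorescence read for monomers (ex 485/em 530 nm, apoptotic) and aggregates (ex 560/em 595 nm, healthy). Staurosporine positive control. Triplicate measurements, at least two independent experiments; IC50 reported.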

Assay [12] deals with Escherichia coli. Nature of the assay: Antimicrobial activity against Escherichia coli at 100 ug/mL by agar plate diffusion assay. In kind it is functional, organism-based. A digest of the protocol:
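Agar plate diffusion: overnight E. coli culture seeded into molten LB or Middlebrook 7H9 medium with 1% glycerol and 1.5% agar, held at 50 °C, then poured as assay plates. Samples dissolved in 10 µL MeOH were applied to the plate surface, and controls were treated the same way. Plates were incubated overnight at 37 °C.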

The record followed here is ChEMBL document CHEMBL1800017, “Resorcylic acid lactones with cytotoxic and NF-κB inhibitory activities and their structure-activity relationships” (J Nat Prod, 2011).

Calls of active or inactive are those of the source. No cut-off for these calls is given here.

As a reminder, the IC50 is the concentration at which inhibition is half-maximal. In general, MIC refers to the lowest concentration found to suppress growth. Lower therefore signals greater potency.

Chain of Transcription factor p65 (Q04206 whole entry): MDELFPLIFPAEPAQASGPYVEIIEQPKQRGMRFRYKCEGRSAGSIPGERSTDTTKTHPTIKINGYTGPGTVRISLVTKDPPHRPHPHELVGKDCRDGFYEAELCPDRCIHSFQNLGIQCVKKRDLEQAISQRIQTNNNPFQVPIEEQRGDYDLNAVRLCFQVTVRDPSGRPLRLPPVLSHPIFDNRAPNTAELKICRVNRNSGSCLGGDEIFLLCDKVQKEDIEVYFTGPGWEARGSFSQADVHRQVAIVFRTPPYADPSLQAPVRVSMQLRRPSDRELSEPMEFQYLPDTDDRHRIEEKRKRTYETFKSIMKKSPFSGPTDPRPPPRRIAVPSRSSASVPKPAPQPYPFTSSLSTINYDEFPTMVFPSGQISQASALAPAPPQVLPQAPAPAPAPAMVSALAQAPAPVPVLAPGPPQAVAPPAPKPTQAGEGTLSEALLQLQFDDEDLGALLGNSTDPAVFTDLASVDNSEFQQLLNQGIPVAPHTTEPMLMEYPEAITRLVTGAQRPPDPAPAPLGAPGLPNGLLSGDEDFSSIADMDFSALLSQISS

Regarding `C[C@H]1CCC[C@H](O)CCCCCc2cc(O)cc(O)c2C(=O)O1` [ZERANOL], the concentration for half-maximal inhibition (IC50) was greater than 50 µM in assay [1] (Homo sapiens, SF-268, 72 h); greater than 50 µM in assay [2] (Homo sapiens, NCI-H460, 72 h); greater than 50 µM in [3].
Consider `C[C@H]1C/C=C\C(=O)[C@@H](O)[C@@H](O)C/C=C/c2cc(O)cc(O)c2C(=O)O1`, for which the concentration for half-maximal inhibition (IC50) in assay [4] amounted to 15.8 µM; in assay [1] (Homo sapiens, SF-268, 72 h), 8.9 µM; in assay [2] (Homo sapiens, NCI-H460, 72 h), 4.1 µM; in assay [9] it was 11.5 µM; in assay [3], 10.3 µM; in assay [10] it was 0.75 µM. The minimum inhibitory concentration (MIC) in assay [5], in assay [6], in assay [7] and in assay [8] was greater than 500 µg/mL throughout.
With `COc1cc(O)c2c(c1)/C=C/C[C@H](O)[C@H](O)C(=O)/C=C\C[C@H](C)OC2=O`, the half-maximal inhibitory concentration (IC50) in assay [4] was 3.3 µM; in assay [1] (Homo sapiens, SF-268, 72 h) it was 5.1 µM; in assay [2] (Homo sapiens, NCI-H460, 72 h), 1.2 µM; in [9] it was 3.6 µM; in assay [3], 3.8 µM; in assay [10], 0.25 µM. For the same molecule, the minimum inhibitory concentration (MIC) in assay [5], in [6] and in assay [8] was greater than 500 µg/mL throughout.
With `C[C@H]1CCC[C@@H](O)CCCCCc2cc(O)cc(O)c2C(=O)O1` (stereo in doubt; 12) [TALERANOL], the IC50 in [1] (sf-268) is greater than 25 µM; in assay [2] (nci-h460), 9.5 µM.
In the case of `COc1cc(O)c2c(c1)/C=C/C[C@H](O)[C@H](O)C(=O)/C=C/C[C@H](C)OC2=O`, the IC50 in assay [4] was 5.5 µM; in assay [1] (Homo sapiens, SF-268, 72 h), 5.6 µM; in assay [9], 4.4 µM; in [3], 4.9 µM; in [10], 11.5 µM. Also, the MIC in assay [6] and in assay [7] was greater than 500 µg/mL in each case.
As for `C[C@H]1CCCC(=O)CCCCCc2cc(O)cc(O)c2C(=O)O1` [ZEARALANONE], the concentration for half-maximal inhibition (IC50) in assay [1] (Homo sapiens, SF-268, 72 h) was greater than 50 µM; in [2] (Homo sapiens, NCI-H460, 72 h), greater than 25 µM; in assay [3] it was greater than 25 µM.
As to `COc1cc(O)c2c(c1)[C@H]1O[C@@H]1C[C@H](O)[C@H](O)C(=O)/C=C\C[C@H](C)OC2=O` [HYPOTHEMYCIN], the IC50 in [1] (Homo sapiens, SF-268, 72 h) turned out to be 12.7 µM; in assay [2] (Homo sapiens, NCI-H460, 72 h), 4.3 µM; in [3], 16.3 µM.
Regarding `COc1cc(O)c2c(c1)/C=C/C[C@H](O)[C@H](O)[C@H](O)/C=C/C[C@H](C)OC2=O`, the IC50 in assay [4] is greater than 25 µM; in assay [1] (Homo sapiens, SF-268, 72 h) it was greater than 100 µM; in assay [2] (Homo sapiens, NCI-H460, 72 h) it was greater than 100 µM; in [9] it was greater than 25 µM; in [3], greater than 100 µM; in assay [10], greater than 50 µM. The MIC in assay [6], in assay [7] and in assay [8] was greater than 500 µg/mL throughout.
As for `COc1cc(O)c2c(c1)/C=C/C[C@H](O)[C@H](O)[C@@H](O)/C=C/C[C@H](C)OC2=O` [ZEAENOL], the concentration for half-maximal inhibition (IC50) is greater than 25 µM in assay [4]; greater than 100 µM in [1] (Homo sapiens, SF-268, 72 h); greater than 100 µM in assay [2] (Homo sapiens, NCI-H460, 72 h); greater than 25 µM in assay [9]; greater than 100 µM in assay [3]; greater than 50 µM in assay [10]. Besides, the MIC in assay [5] and in assay [6] was greater than 500 µg/mL in each case.
For the molecule `CN[C@@H]1C[C@H]2O[C@@](C)([C@@H]1OC)n1c3ccccc3c3c4c(c5c6ccccc6n2c5c31)C(=O)NC4` [STAUROSPORINE], in assay [11], the IC50 amounted to 0.0025 µM.
In the case of `CC1(C)S[C@@H]2[C@H](NC(=O)Cc3ccccc3)C(=O)N2[C@H]1C(=O)O`, the inhibition result in assay [12] is “Active”.
On to `CC[C@@]1(O)C(=O)OCc2c1cc1n(c2=O)Cc2cc3ccccc3nc2-1` [CAMPTOTHECIN], for which the 50% inhibitory concentration (IC50) was 0.04 µM in assay [1] (Homo sapiens, SF-268, 72 h); less than 0.01 µM in assay [2] (Homo sapiens, NCI-H460, 72 h); 0.07 µM in assay [3].
On to `COC(=O)[C@H]1[C@@H](O)[C@@]2(O)c3c(OC)cc(O[C@@H]4O[C@@H]([C@H](O)CO)CO[C@H]4OC)cc3O[C@@]2(c2ccc(OC)cc2)[C@@H]1c1ccccc1` [SILVESTROL], for which the IC50 was 0.006 µM in assay [4] and 0.004 µM in assay [9].
As to `C[C@H]1CCCC(=O)CCC/C=C/c2cc(O)cc(O)c2C(=O)O1` [ZEARALENONE], the half-maximal inhibitory concentration (IC50) is greater than 50 µM in [1] (Homo sapiens, SF-268, 72 h); greater than 25 µM in assay [2] (Homo sapiens, NCI-H460, 72 h); greater than 25 µM in assay [3].
As for `COc1cc(O)c2c(c1)/C=C/C[C@H](O)[C@H](O)C(=O)CCC[C@H](C)OC2=O`, the half-inhibitory concentration (IC50) in assay [4] was greater than 50 µM; in assay [1] (Homo sapiens, SF-268, 72 h), greater than 50 µM; in assay [2] (Homo sapiens, NCI-H460, 72 h), greater than 25 µM; in [9], greater than 50 µM; in [3], greater than 50 µM; in assay [10], greater than 50 µM. The MIC in assay [5], in assay [6], in assay [7] and in [8] was greater than 500 µg/mL throughout.
For `C[C@H]1CCC[C@@H](O)CCCCCc2cc(O)cc(O)c2C(=O)O1` (stereo in doubt; 10) [TALERANOL], the half-inhibitory concentration (IC50) in [1] (Homo sapiens, SF-268, 72 h) was greater than 50 µM; in assay [2] (Homo sapiens, NCI-H460, 72 h) it was 15.4 µM; in assay [3], greater than 25 µM.
